What was measured:
[1] = Oral bioavailability in Sprague-Dawley rat at 80 mg/kg administered through gavage by LC-MS/MS analysis; format: ADME, organism-based; conditions: in vivo
In short: (§1)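 SD rats, n = 3/group. Dosing was either 5 mg/kg iv via tail vein in saline or 80 mg/kg by oral gavage as a suspension in 0.5% methylcellulose. Serial tail-vein blood was drawn into heparinized tubes at 0.5, 1, 2, 3, 4, 5, 6, 8 and 24 h. Plasma was separated, proteins precipitated with acetonitrile, and samples analysed by LC/MS.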

[2] = test system: Rattus norvegicus; experiment: Antiallodynic activity in po dosed Sprague-Dawley rat chronic constriction injury-induced neuropathic pain model assessed as inhibition of thermal hypersensitivity administered as single dose on day 15th post surgery by plantar test; format: functional
In short: (§2)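 CCI or sham SD rats, 10 per group, dosed orally in 0.5% methylcellulose (10 mL/kg) twice daily on days 15–18. Tested after the first dose on day 15 and the last dose on day 18. Plantar test: after 30 min acclimation on a glass floor, radiant heat was applied under the hind paw and withdrawal latency recorded. 30 s cutoff; mean of four samplings.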

[3] = Acute toxicity in po dosed Kun Ming mouse assessed as mortality after 24 hrs; format: organism-based; conditions: in vivo
In short: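 Mice, 10 per group, given a single oral dose (10 mL/kg) of 0.5% methylcellulose vehicle or test compound at 200, 500, 1000, 1500 or 2000 mg/kg. Survivors were counted 24 h after dosing and percent mortality per group was calculated. LD50 was derived by statistical analysis.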

[4] = test system: Mus musculus; format: toxicity, organism-based, Kun Ming; conditions: in vivo, po, 80 mg/kg
[5] = target: Cannabinoid receptor 2 (Homo sapiens) (UniProt P34972); experiment: Displacement of [3H]-CP-55940 from human CB2 receptor expressed in HEK cells at 1 uM after 90 mins by liquid scintillation counting analysis; format: cell-based; conditions: HEK293
[6] = test system: Mus musculus; experiment: Antiallodynic activity in ig dosed Kun Ming mouse assessed as inhibition of formalin-induced pain in delayed pain response phase administered 15 mins prior to formalin challenge measured after 15 to 45 mins post formalin dosing; format: functional
In short: (§3)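 Mice received 20 μL of 2.5% formalin (0.92% formaldehyde) in the dorsal right hind paw. Time spent licking or biting the paw was scored at 0–5 min (phase I) and 15–45 min (phase II), with a mirror behind the glass cylinder. Vehicle was 30% PEG 400 at 10 mL/kg, given 15 min before formalin. n = 10–12 per group. % antinociception = (LT_V − LT_D)/LT_V × 100.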

[7] = test system: Mus musculus; experiment: Antinociceptive activity in Kun Ming mouse assessed as paw biting time in delayed pain response phase at 80 mg/kg, ig administered 15 mins prior to formalin challenge measured after 15 to 45 mins post formalin dosing; format: functional; in short: as §3
[8] = AUC (0 to infinity) in Sprague-Dawley rat at 80 mg/kg, po administered through gavage by LC-MS/MS analysis; format: ADME, organism-based; parameters: dose 80 mg/kg, route oral, time infinity; conditions: in vivo
In short: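 Oral gavage to rats (n = 3/group), 80 mg/kg as suspension in 0.5% methylcellulose. Blood drawn serially from lateral tail vein into heparinized tubes at 30 min and 1, 2, 3, 4, 5, 6, 8 and 24 h. Plasma obtained by centrifugation, acetonitrile protein precipitation, LC/MS quantification.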

[9] = target: Transient receptor potential cation channel subfamily V member 1 (Homo sapiens) (UniProt Q8NER1); experiment: Inhibition of human TRPV-1 expressed in HEK293 cells at 1 uM by whole cell patch clamp method; format: cell-based
[10] = test system: Rattus norvegicus; experiment: Effect on thermal hypersensitivity in sham-operated Sprague-Dawley rat at 20 to 80 mg/kg, po administered as bid on days 15th to 18th; format: ADME, organism-based; conditions: in vivo; in short: as §2
[11] = target: Cannabinoid receptor 1 (Homo sapiens) (UniProt P21554); experiment: Displacement of [3H]-CP-55940 from human CB1 receptor expressed in CHO cells at 1 uM after 90 mins by liquid scintillation counting analysis; format: cell-based
[12] = test system: Mus musculus; format: toxicity, organism-based, Kun Ming; conditions: in vivo, po, 40 mg/kg
[13] = Clearance in Sprague-Dawley rat at 5 mg/kg, iv by LC-MS/MS analysis; format: ADME, organism-based; conditions: in vivo; in short: as §1
[14] = test system: Mus musculus; experiment: Antinociceptive activity in Kun Ming mouse assessed as paw licking time in delayed pain response phase at 80 mg/kg, ig administered 15 mins prior to formalin challenge measured after 15 to 45 mins post formalin dosing; format: functional; in short: as §3
[15] = target: Sodium channel protein type 9 subunit alpha (Homo sapiens) (UniProt Q15858); experiment: Inhibition of human Nav 1.7 expressed in HEK293 cells at 1 uM by electrophysiological assay; format: cell-based
[16] = Displacement of [3H]-DTG from Sigma2 receptor in Dunkin Hartley guinea pig brain membrane after 120 mins by liquid scintillation counting analysis in presence of sigma1 blocker (+)-SKF-10047; parameters: species or system Cavia porcellus
In short: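 Guinea pig brain P2 membranes incubated with 3 nM [³H]-DTG plus 400 nM (+)-SKF-10047 to block σ1 sites, Tris-HCl pH 8.0, 25 °C for 120 min; nonspecific binding with DTG. Filtration on PEI-presoaked GF/B filters, scintillation counting. […] At least three experiments.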

[17] = target: Glutamate NMDA receptor (Rattus norvegicus) (UniProt P35439+Q00959+Q00960+Q00961+Q62645+Q8VHN2+Q9R1M7); experiment: Displacement of [3H]-glycine from NMDA receptor in rat hippocampal membrane at 1 uM after 30 mins by liquid scintillation counting analysis; format: cell membranes; conditions: Hippocampus
[18] = target: T1, 5-hydroxytryptamine receptor 1A (Rattus norvegicus) (UniProt P19327); experiment: Displacement of [3H]-8-OH-DPAT from 5HT1A receptor in rat cerebral cortex at 1 uM after 30 mins by liquid scintillation counting analysis; format: tissue-based
T1 sequence (whole entry): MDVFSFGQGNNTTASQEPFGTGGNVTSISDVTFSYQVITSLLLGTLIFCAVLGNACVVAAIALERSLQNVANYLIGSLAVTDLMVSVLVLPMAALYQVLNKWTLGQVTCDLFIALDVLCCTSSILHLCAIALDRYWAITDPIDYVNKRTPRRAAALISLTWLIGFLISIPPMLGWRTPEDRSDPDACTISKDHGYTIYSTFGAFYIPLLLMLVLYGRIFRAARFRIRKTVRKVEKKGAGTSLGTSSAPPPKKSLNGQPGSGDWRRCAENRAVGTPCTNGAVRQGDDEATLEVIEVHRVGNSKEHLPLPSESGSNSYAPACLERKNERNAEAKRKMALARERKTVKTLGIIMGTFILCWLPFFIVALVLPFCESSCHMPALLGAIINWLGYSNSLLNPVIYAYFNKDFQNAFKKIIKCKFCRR

[19] = test system: Mus musculus; format: toxicity, organism-based, Kun Ming; conditions: in vivo, po, 160 mg/kg
[20] = test system: Rattus norvegicus; experiment: Antiallodynic activity in po dosed Sprague-Dawley rat chronic constriction injury-induced neuropathic pain model assessed as inhibition of mechanical allodynia administered as single dose on day 15th post surgery by Von frey test; format: functional
In short: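 Sciatic nerve CCI in SD rats (Bennett–Xie) under 5% chloral hydrate: four loose 4-0 silk ligatures on the right sciatic nerve, about 1 cm proximal to the trifurcation. Oral dosing in 0.5% methylcellulose (10 mL/kg), twice daily on days 15–18. Testing followed the first dose on day 15 and the last dose on day 18. Mechanical withdrawal threshold by von Frey up–down method, four samplings averaged. 10 rats/group.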

[21] = Half life in Sprague-Dawley rat at 5 mg/kg, iv by LC-MS/MS analysis; format: ADME, organism-based; conditions: in vivo; in short: as §1

Sequence of Cannabinoid receptor 2 (Homo sapiens) (P34972 whole entry): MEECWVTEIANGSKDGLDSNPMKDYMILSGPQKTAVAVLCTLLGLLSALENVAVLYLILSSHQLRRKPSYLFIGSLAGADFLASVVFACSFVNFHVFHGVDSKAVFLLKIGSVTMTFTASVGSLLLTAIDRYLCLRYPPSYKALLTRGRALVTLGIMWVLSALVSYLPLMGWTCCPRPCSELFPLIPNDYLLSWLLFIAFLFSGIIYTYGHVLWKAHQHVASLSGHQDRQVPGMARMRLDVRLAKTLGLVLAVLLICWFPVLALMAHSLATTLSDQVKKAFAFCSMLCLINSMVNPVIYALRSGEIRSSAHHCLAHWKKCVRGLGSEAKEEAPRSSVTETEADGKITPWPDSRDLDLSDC
Sequence of Sodium channel protein type 9 subunit alpha (Homo sapiens) (Q15858 whole entry, looked up): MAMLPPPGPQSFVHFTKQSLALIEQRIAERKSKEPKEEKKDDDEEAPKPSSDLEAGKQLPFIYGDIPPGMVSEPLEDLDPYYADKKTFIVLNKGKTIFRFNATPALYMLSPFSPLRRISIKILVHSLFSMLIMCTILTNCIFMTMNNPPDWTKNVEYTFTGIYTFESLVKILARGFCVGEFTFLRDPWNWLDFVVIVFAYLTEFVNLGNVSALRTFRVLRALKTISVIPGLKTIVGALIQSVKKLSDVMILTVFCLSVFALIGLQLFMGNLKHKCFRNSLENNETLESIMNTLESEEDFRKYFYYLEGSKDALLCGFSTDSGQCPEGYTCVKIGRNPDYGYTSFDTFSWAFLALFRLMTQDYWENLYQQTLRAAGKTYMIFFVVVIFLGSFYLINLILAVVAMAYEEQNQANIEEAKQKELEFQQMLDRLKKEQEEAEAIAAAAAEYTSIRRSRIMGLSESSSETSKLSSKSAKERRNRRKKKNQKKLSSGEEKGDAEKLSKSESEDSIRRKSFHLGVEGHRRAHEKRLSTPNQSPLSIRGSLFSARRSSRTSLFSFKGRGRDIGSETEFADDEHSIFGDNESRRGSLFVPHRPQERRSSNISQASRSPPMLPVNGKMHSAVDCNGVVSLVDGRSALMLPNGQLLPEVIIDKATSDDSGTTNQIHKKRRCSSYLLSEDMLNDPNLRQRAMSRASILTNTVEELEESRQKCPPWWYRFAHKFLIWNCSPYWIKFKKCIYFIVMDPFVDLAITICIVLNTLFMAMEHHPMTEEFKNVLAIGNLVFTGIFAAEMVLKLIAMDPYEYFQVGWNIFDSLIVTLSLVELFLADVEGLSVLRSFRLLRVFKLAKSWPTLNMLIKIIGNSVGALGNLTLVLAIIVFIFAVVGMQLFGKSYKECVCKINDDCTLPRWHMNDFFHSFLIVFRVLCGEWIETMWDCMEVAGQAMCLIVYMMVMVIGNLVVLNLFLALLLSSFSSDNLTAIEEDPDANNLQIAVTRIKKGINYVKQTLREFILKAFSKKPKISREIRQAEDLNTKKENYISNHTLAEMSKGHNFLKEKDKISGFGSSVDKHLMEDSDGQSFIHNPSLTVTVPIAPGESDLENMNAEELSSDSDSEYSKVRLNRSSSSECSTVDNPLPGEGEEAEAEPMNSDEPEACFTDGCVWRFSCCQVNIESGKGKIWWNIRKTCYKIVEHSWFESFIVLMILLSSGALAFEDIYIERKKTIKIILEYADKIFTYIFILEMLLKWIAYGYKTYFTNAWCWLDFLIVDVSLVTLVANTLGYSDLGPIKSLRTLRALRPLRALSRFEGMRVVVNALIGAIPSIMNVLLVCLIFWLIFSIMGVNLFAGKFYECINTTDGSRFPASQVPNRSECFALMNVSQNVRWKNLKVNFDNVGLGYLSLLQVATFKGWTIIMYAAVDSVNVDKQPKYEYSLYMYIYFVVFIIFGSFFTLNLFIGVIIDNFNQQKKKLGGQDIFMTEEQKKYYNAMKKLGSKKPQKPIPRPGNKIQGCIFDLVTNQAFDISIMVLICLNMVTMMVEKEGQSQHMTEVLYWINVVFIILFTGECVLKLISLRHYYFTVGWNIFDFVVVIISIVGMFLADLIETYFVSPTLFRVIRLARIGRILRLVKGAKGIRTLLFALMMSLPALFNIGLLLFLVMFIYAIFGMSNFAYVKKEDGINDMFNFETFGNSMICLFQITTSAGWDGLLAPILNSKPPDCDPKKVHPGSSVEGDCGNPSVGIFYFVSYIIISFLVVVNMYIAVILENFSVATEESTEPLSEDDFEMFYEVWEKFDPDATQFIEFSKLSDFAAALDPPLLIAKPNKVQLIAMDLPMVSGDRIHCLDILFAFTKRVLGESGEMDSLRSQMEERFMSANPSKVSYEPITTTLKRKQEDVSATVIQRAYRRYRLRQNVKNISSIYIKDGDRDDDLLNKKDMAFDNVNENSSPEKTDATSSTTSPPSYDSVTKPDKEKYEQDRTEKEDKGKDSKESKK
Sequence of Cannabinoid receptor 1 (Homo sapiens) (P21554 whole entry): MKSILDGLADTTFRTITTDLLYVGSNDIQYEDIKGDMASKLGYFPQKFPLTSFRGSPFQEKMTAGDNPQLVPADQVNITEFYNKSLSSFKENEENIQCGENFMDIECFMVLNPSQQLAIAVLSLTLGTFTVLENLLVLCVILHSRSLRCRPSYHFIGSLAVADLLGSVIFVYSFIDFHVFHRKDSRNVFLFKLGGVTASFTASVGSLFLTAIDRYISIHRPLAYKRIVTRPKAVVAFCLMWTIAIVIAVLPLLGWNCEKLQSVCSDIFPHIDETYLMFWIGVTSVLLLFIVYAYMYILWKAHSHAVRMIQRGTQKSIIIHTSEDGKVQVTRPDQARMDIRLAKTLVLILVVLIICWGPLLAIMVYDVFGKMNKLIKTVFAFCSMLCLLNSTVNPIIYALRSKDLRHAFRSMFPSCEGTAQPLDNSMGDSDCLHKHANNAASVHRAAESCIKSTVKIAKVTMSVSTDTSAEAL
Sequence of Transient receptor potential cation channel subfamily V member 1 (Homo sapiens) (Q8NER1 whole entry): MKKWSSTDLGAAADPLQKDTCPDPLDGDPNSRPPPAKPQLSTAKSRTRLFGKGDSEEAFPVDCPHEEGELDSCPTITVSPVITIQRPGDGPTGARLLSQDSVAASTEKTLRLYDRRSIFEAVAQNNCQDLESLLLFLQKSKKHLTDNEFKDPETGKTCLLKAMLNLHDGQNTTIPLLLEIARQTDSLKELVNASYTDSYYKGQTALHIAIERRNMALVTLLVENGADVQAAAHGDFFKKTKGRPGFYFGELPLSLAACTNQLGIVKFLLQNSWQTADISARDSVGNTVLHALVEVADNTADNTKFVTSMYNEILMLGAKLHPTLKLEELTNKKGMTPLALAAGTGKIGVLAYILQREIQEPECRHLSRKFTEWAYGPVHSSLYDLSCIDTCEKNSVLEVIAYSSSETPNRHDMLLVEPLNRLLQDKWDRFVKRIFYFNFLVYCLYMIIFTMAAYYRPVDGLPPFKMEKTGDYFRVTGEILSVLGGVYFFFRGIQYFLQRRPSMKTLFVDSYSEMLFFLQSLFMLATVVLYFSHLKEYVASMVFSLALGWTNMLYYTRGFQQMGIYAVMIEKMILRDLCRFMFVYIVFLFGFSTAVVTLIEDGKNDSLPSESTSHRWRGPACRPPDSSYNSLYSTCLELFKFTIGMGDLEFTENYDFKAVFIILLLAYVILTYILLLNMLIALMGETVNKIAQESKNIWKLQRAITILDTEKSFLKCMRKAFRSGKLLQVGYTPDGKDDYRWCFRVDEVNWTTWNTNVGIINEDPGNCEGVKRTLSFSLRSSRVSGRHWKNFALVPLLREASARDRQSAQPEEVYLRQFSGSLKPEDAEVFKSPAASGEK

Compound: O=c1ccc(OCCCN2CCCCC2)nn1-c1ccc(Cl)c(Cl)c1
- bioavailability [1]: 87.5%
- ED50 [2]: 18.6 mg/kg
- LD50 at 24 h [3]: > 2000 mg/kg
- Activity [4]: 18282.4 mm
- inhibition [5]: < 50%
- Activity [6]: Dose-dependent effect
- ED50 ([6]; po): 49 mg/kg
- Time [7]: 41.16 s
- AUC(0-inf) [8]: 13400 ng·h/mL
- inhibition [9]: < 50%
- Activity [10]: Non-toxic
- inhibition [11]: < 50%
- Activity [12]: 22826.6 mm
- clearance [13]: 49.3 mL/min/kg
- Time [14]: 45.88 s
- inhibition [15]: < 50%
- Ki [16]: 1910 nM
- inhibition [17]: < 50%
- inhibition [18]: < 50%
- Activity [19]: 16458.3 mm
- ED50 [20]: 51.9 mg/kg
- half-life [21]: 83.4 min
